SR-BI uptake up: activators of SR-BI mediated HDL lipid uptake | 0.096% of 320,000 active | AID 504775 | activation, % at 12.5 µM | CHO ldlA[mSR-BI] cells, DiI-HDL uptake fluorescence, 3 h; 100 = double the neutral-control signal;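 active means mean replicate activation of at least 60% and every replicate at or above 60%; inconclusive means mean or all-replicate condition met, but not both; inactive means mean below 60% and not all replicates reaching 60%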;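 further: 0% = median plate neutral-control signal and 100% = twice that signal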
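Material: SR-BI-overexpressing, LDLR-lacking CHO cells | Dosing: Single compound concentration, delivered by pin transfer | Probe or stimulus: Labelled HDL, 10 µg/mL | Signal: Bottom-read cell fluorescence after medium removal, ex 550/em 595 nm | Schedule: 3 h, 37 °C | Evaluation: HDL uptake via cellular fluorescence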
dFosB act: enhances mouse delta FosB homodimer DNA binding | P13346 | purified delta FosB, TAMRA-CDK5 oligo fluorescence polarization; percent of positive-control signal above neutral wells | activation, % at 25 µM | 0.99% of 340,000 active;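 active means mean activation above about 17%, with every replicate also reaching it, limit read from the data, passing the limit was not always enough; inconclusive means only one of the two conditions met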
PvdQ acylase: P. aeruginosa PvdQ acylase inhibition. AID 488965. 0.063% of 340,000 active. purified PvdQ acylase, fluorescence plate reader. inhibition, % at 10 µM; in the data active means inhibition above about 30%, passing the limit was not always enough; inconclusive means no clear call, values can overlap the other calls;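 further: 0% = vehicle neutral wells and 100% = reference inhibitor wells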
SR-BI HDL uptake: blocks mouse SR-BI lipid uptake from DiI-HDL. ldlA[mSR-BI] CHO cells, DiI-HDL uptake fluorescence, 3 h. inhibition, % at 12.5 µM. 0.96% of 320,000 active. AID 488896;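 active means mean replicate inhibition of at least 70% and a set share of replicates each scoring 70 or more; inconclusive means meets just one of the two criteria; inactive means fails both criteria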;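 further: 0% = median of neutral control wells and 100% = median of positive control wells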
Target sequence (Q61009 whole entry, looked up): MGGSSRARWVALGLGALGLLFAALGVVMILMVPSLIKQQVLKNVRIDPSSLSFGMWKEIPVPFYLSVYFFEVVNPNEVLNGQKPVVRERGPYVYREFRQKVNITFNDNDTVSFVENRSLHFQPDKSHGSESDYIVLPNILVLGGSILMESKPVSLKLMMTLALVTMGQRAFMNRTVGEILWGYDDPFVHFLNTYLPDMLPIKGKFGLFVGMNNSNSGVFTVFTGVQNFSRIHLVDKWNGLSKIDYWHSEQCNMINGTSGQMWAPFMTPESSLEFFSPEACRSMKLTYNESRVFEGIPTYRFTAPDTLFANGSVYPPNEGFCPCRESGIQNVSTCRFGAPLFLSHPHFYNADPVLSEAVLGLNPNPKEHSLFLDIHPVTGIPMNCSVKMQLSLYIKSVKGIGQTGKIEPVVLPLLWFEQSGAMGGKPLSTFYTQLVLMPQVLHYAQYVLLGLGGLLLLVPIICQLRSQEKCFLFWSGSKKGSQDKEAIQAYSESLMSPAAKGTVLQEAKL
Xi reactivation: activators of X-chromosome reactivation in mouse fibroblasts; XiGFP mouse fibroblasts, % GFP-positive cells imaging, 3 d; cells co-treated with 5-aza-dC sensitizer; scaled so ellipticine positive control = 100%; 0.055% of 360,000 active; AID 743238; activation, % at 7.58 µM;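 active means mean normalized replicate activation at least 10% and every replicate at or above 10%; inconclusive means only one of the two criteria met; inactive means mean below 10% and not all replicates reach 10%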;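 further: 0% = median of on-plate neutral control wells and 100% = ellipticine 6 µM median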
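assay system = SV40-immortalized XiGFP fibroblast cells, line 68-5-11 | buffer or medium = DMEM plus 5-aza-dC sensitizer | doses = single-point pinned compound dosing | times = 3-day compound exposure, then 15 min fixation at room temperature | benchmarks = positive control ellipticine, 6 µM final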
rRNA inh HTS: inhibitors of bacterial rRNA selective over humanized ribosomes. E. coli WT GFP vs humanized-ribosome RFP mutants, fluorescence, 24 h; stronger effect = lower value; DMSO median 0, no signal -100. GFP signal change (wild-type ribosome), % (no concentration beside the values). 1.6% of 350,000 active;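 active means significant combined selectivity score with lowered wild-type GFP, culture density cut under 30%, mutant RFP and density less affected; inactive means any of these conditions unmet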
Numbers without * were called inactive; u = inconclusive; x = no result given. Shown are actives, neighbours in structure and some others; about 2.6% of the full set was active somewhere.

SMILES	SR-BI uptake up	dFosB act	PvdQ acylase	SR-BI HDL uptake	Xi reactivation	rRNA inh HTS
COc1ccc2c(CC(=O)Nc3ccccc3OC)coc2c1	-6.0	-3.6	-9.4	6.0	0.1	-19.9
CCN(CC)CCCNc1nc2ccccc2c2[nH]c3ccc(OC)cc3c12	-18.4	77.8*	-24.4	18.4	0.0	-27.2
COc1cc(Cl)ccc1OCc1cc(C(=O)N2C[C@@H]3CCC[C@H]2C3)no1	-4.7	-9.1	-5.0	4.7	0.3	-1.5
C[C@@H]1ON(C)[C@H]2C[C@H]3c4[nH]c5c(-c6ccccc6F)cccc5c4CCN3C(=O)[C@@H]12	x	x	x	x	0.5	-28.0
CN1C(=CC=C2C=C(I)C(=O)C(I)=C2)C(C)(C)c2ccccc21	53.4	175.4*	0.0	-53.4	-0.2	1.9
COc1ccccc1NS(=O)(=O)c1ccc(N2CCOCC2)c(N)c1	-2.4	-7.0	-5.5	2.4	0.1	2.9
O=[N+]([O-])c1ccc2nc(-c3ccc(Cl)cc3)n(OCc3ccccc3)c2c1	-80.7	-6.2	-2.4	80.7*	x	x
COc1cc([N+](=O)[O-])cc(/C=N\NC(=O)C2COc3ccccc3O2)c1O (configuration not stated)	x	3.4	0.2	x	0.0	-20.4*
CC1(C)Cc2c(c(N3CCCC3)nc3sc(C(=O)Nc4ccccc4)c(N)c23)CO1	-76.3	-9.1	-14.3	76.3*	0.3	-9.9
CC(=O)c1cnc(SCc2ccc(Cl)cc2)nc1C	-14.5	-2.4	20.6	14.5	-0.1	-28.2*
COc1ccc(NC(=S)NC(NC(=O)/C=C/c2ccccc2)C(Cl)(Cl)Cl)cc1 (configuration not stated)	-16.3	13.4	3.1	16.4	x	x
CCCCN1C2=C(C(=O)CCC2)C(c2ccc(Cl)c(Cl)c2)C2=C1c1ccccc1C2=O (configuration not stated)	-85.3	-11.8	-7.5	85.3*	x	x
c1ccc2c(CSc3ncnc4nc[nH]c34)cccc2c1	10.3	-9.4	-9.0	-10.3	0.1	-31.3*
CC(C)C(=O)Nc1ccccc1-c1nc2ccccc2[nH]c1=O	18.0	3.7	-13.1	-18.0	-0.1	6.0
COCCCN1C(=O)N(c2ccc(F)cc2)C(=O)C1CC(=O)Nc1ccc(OC)cc1 (configuration not stated)	-75.7	-4.1	-14.8	75.7*	0.0	13.4
COC(=O)/C=C/c1ccc(-n2ccnc2)cc1	2.4	-1.7	-5.3	-2.4	0.5	-30.3*
N#Cc1ccc(C(=O)N2CCC3CC2c2cc(N4CCCCC4)ccc23)cc1 (configuration not stated)	x	x	x	x	-0.2	-32.6*
COc1ccc(N2C(=O)NC3CC2(C)Oc2ccccc23)cc1 (configuration not stated)	11.7	4.6	-17.9	-11.7	-0.1	7.9
CCS(=O)(=O)N1N=C(c2ccccc2)CC1c1ccc2nccnc2c1 (configuration not stated)	5.9	4.4	-4.0	-5.9	0.0	x
COc1ccc(S(=O)(=O)N(CC(=O)NC2CCCC2)c2ccccc2OC)cc1	-12.6	3.1	-16.0	12.6	0.1	-28.8*
O=C(NC1CCCC1)c1cccc(Cl)c1	-5.7	3.9	70.2*	5.7	0.0	3.7
COC(=O)c1sccc1NC(=O)Nc1cccc(C)c1	-22.9	-15.1	-10.0	22.9	0.4	-13.1
Nc1ccc(Sc2nc3ccccc3[nH]2)cc1	17.0	-3.9	0.6	-17.0	0.1	-21.8*
CCOc1ccc(CCNC(=O)c2ccc(Cl)c(S(=O)(=O)N3CCOCC3)c2)cc1OCC	-73.1	-3.2	-16.2	73.1*	0.2	0.0
Cn1c(C(=O)N2CCCC2)cc2c(=O)n(C)c3ccccc3c21	-2.2	-8.2	10.6	2.2	0.4	4.1
SMILES	SR-BI uptake up	dFosB act	PvdQ acylase	SR-BI HDL uptake	Xi reactivation	rRNA inh HTS
COc1cc(/C=N/NC(=O)c2cccnc2)ccc1OC(=O)c1cc(OC)c(OC)c(OC)c1	-73.4	-11.6	-14.1	73.4*	0.0	5.0
O=C(NCc1ccc2c(c1)OCO2)C(=O)NCC(c1ccco1)N1CCN(c2ccccc2)CC1 (configuration not stated)	x	-14.4	-20.8	x	1.5	3.2
CCc1cccc2c1Sc1ccccc1CC2N1CCNCC1 (configuration not stated)	-5.6	-5.2	5.1	5.6	0.0	-51.5*
CN1c2ccc(-c3ccccc3)cc2[C@H]2[C@H](CCN2C(=O)Cc2cccnc2)[C@H]1CO	x	x	x	x	-0.1	-8.1
Cn1nccc1NC(=O)Nc1ccc(Cl)cc1	7.0	-2.2	4.4	-7.0	0.0	-35.2*
Cc1ccc2nc3c(cc(S(=O)(=O)c4ccccc4)c(=N)n3Cc3ccco3)c(=O)n2c1	-5.3	6.9	6.6	5.3	-0.1	-21.1*
CCOC(=O)C1CCCN(S(=O)(=O)c2c(C(=O)N3CCCCC3)c(C)n(C)c2C)C1 (configuration not stated)	-3.4	3.7	-6.8	3.4	0.3	3.7
O=C(C1CCCN(S(=O)(=O)c2cccc3nonc23)C1)N1CCN(c2ccccc2)CC1 (configuration not stated)	-19.1	-7.8	3.0	19.0	x	-29.4*
Cc1[nH]nc(N=CC2=C(O)CC(C)(C)CC2=O)c1-c1ccc(Cl)cc1	-16.7	-28.1	-3.3	16.7	-0.1	7.2
O=C(C(=O)N1CCC(CNS(=O)(=O)c2ccccc2)CC1)c1cc2ccccc2o1	x	x	x	x	0.0	-13.4*
COc1cc(Cl)cc(/C=N\NC(=O)c2ccc3c(c2)OCO3)c1O	x	x	x	x	1.1	-23.1
COCCn1c(SCCOc2ccccc2)nc2ccccc2c1=O	-12.3	-1.5	-8.0	36.4	0.2	-17.4
COc1ccc(CN(C)C(=O)c2cc(S(=O)(=O)NCc3ccccc3)ccc2C)c(OC)c1	-17.3	-10.0	-8.3	17.2	0.1	-12.8
CCC(CO)Oc1cc(NC(=O)c2ccc(N)cc2)c2ncn(C(C)C)c2c1 (configuration not stated)	-8.5	-11.6	-4.8	8.5	0.0	-20.0*
Cc1ccc(OCC(=O)Nc2ccccc2N2CCCC2)c(C)c1	-22.4	-2.7	-26.3	22.4	0.0	-27.1*
COc1ccc(NC(=O)CSc2nc3ccc(OC)cc3[nH]2)cc1	-30.9	-3.9	2.7	30.9	0.2	-14.9
Cc1cccc(NC(=S)NNC(=O)c2csc3c2CCC(C)C3)c1 (configuration not stated)	28.7	-2.1	5.7	-28.7	x	-40.2*
O=C(N/N=C/C=C/c1ccccc1[N+](=O)[O-])c1cc(-c2ccccc2)n[nH]1	-31.9	7.8	-4.1	31.9	0.3	-34.3*
O=C(NC1CCCCC1)c1cc([N+](=O)[O-])ccc1N1CCCC1	13.7	-12.3	-0.7	-13.7	0.0	-2.0
Cc1ccc(C(=O)Nc2ccccc2C(=O)O)cc1S(=O)(=O)NCc1ccccc1	10.4	-6.4	-13.4	-10.4	0.0	-8.1
Cc1ccc(C)c(N2CCN(CC3CCCCC3)CC2)c1	-5.0	-6.7	-15.9	5.0	0.0	-36.0
COc1ccc(C(=O)C2CCCN(C(=O)CSC)C2)cc1OC (configuration not stated)	30.1	0.9	5.3	-30.1	-0.1	-6.8

High-throughput results: PubChem BioAssay, Broad Institute
